Test results: ChEMBL document CHEMBL4257484, “Membrane-active antimicrobial poly(amino-modified alkyl) β-cyclodextrins synthesized via click reactions” (Medchemcomm, 2018)
≈ marks a conversion by molar mass, not a printed value.

What was measured:
Staphylococcus aureus [1] = test: Antibacterial activity against Staphylococcus aureus FDA 209P assessed as decrease in cell viability after 30 mins by colony counting method; format: functional; settings: 0.5 h
Summary of the method: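 S. aureus washed twice and suspended at 2 × 10^9 cells per cm3 in 100 mM choline chloride/50 mM Mops-Tris, pH 7.2. Exposed to CD at 37 °C for 30 min. An aliquot was diluted in physiological saline, plated on polypeptone/yeast extract/NaCl agar and incubated overnight at 37 °C. Viability was taken from colony counts; LC50 is the concentration giving 50% viability.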

Staphylococcus aureus [2] = test: Induction of membrane disruption in methicillin-sensitive Staphylococcus aureus FDA 209P assessed as increase in K+ efflux after 30 mins; format: functional; settings: 0.5 h, read-out: ED50 (the source's name)
Summary of the method: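 S. aureus washed twice and suspended at 2 × 10^9 cells per cm3 in 100 mM choline chloride/50 mM Mops-Tris, pH 7.2, then exposed to compound at 37 °C for 30 min. Released K+ was measured in the centrifuged supernatant with a K+-selective electrode. Melittin (10 µM) defined 100% efflux, and ED50 is the concentration giving 50% efflux.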

Pseudomonas aeruginosa = test: Antibacterial activity against drug-sensitive Pseudomonas aeruginosa PAO1 after 20 hrs by liquid microdilution method; format: functional; settings: PAO1, 20 h
Summary of the method: (§1)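 Two-fold serial dilutions of compound in Mueller–Hinton broth, inoculated with 1 × 10^4 cells and cultured at 37 °C for 20 h in microtiter wells.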

Staphylococcus aureus [3] = test: Antibacterial activity against methicillin-resistant Staphylococcus aureus MS29202 after 18 to 20 hrs by agar dilution method; format: functional
Summary of the method: (§2)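 Agar dilution per CLSI. Overnight broth cultures were diluted 100-fold, and one loopful (about 10^5 to 10^4 CFU) was spotted onto agar plates containing the CD. Growth was scored after 18–20 h at 37 °C. MIC values are in µM.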

[4] = Hemolytic activity in rabbit RBC at 10 uM after 20 mins relative to control; format: ADME, cell-based, Oryctolagus cuniculus, Erythrocyte; settings: rabbit red blood cells (erythrocytes), read-out: Activity
Summary of the method: (§3)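 Rabbit erythrocytes suspended in 150 mM NaCl/10 mM Hepes-NaOH, pH 7.4, at 0.5% hematocrit (final) and incubated with compound at 37 °C. The table footnote gives 20 min; the methods section gives 30 min. Hemolysis was read as absorbance at 540 nm, with 50 µM lysolecithin defining 100% hemolysis.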

[5] = Hemolytic activity in rabbit RBC at 50 uM after 20 mins relative to control; format: ADME, cell-based, Oryctolagus cuniculus, Erythrocyte; settings: rabbit red blood cells (erythrocytes), read-out: Activity; summary of the method: as §3
Enterococcus faecalis [6] = test: Antibacterial activity against drug-resistant Enterococcus faecalis MS29030 after 18 to 20 hrs by agar dilution method; format: functional; summary of the method: as §2
Staphylococcus aureus [7] = test: Antibacterial activity against methicillin-sensitive Staphylococcus aureus FDA 209P after 20 hrs by liquid microdilution method; format: functional; summary of the method: as §1
Escherichia coli = test: Antibacterial activity against drug-sensitive Escherichia coli K-12 W3110 after 20 hrs by liquid microdilution method; format: functional; settings: K-12 substr. W3110, 20 h; summary of the method: as §1
Streptococcus agalactiae = test: Antibacterial activity against drug-resistant Streptococcus agalactiae B1 after 18 to 20 hrs by agar dilution method; format: functional; summary of the method: as §2
[8] = Lipophilicity, log P of the compound; format: physicochemical; settings: octanol/water
[9] = Hemolytic activity in rabbit RBC at 1 uM after 20 mins relative to control; format: ADME, cell-based, Oryctolagus cuniculus, Erythrocyte; settings: rabbit red blood cells (erythrocytes), read-out: Activity; summary of the method: as §3
[10] = Hemolytic activity in rabbit RBC at 5 uM after 20 mins relative to control; format: ADME, cell-based, Oryctolagus cuniculus, Erythrocyte; settings: rabbit red blood cells (erythrocytes), read-out: Activity; summary of the method: as §3
Salmonella typhimurium = test: Antibacterial activity against drug-sensitive Salmonella typhimurium LT2 after 20 hrs by liquid microdilution method; format: functional, Salmonella enterica subsp. enterica serovar Typhimurium; settings: Salmonella enterica, LT2, 20 h; summary of the method: as §1
[11] = Hemolytic activity in rabbit RBC at 20 uM after 20 mins relative to control; format: ADME, cell-based, Oryctolagus cuniculus, Erythrocyte; settings: rabbit red blood cells (erythrocytes), read-out: Activity; summary of the method: as §3
Enterococcus faecium = test: Antibacterial activity against drug-resistant Enterococcus faecium MS29120 after 18 to 20 hrs by agar dilution method; format: functional; summary of the method: as §2
Enterococcus faecalis [12] = test: Antibacterial activity against vancomycin-resistant Enterococcus faecalis MS29016 after 18 to 20 hrs by agar dilution method; format: functional; summary of the method: as §2
Bacillus subtilis = test: Antibacterial activity against drug-sensitive Bacillus subtilis 168 after 20 hrs by liquid microdilution method; format: functional; settings: subsp. subtilis str. 168, 20 h; summary of the method: as §1
[13] = Hemolytic activity in rabbit RBC at 2 uM after 20 mins relative to control; format: ADME, cell-based, Oryctolagus cuniculus, Erythrocyte; settings: rabbit red blood cells (erythrocytes), read-out: Activity; summary of the method: as §3

| SMILES | LC50 (Staphylococcus aureus [1]) [µM] | EC50 (Staphylococcus aureus [2]) [µM] | MIC (Pseudomonas aeruginosa) [µM] | MIC (Staphylococcus aureus [3]) [µM] | hemolysis at 20 min, 10 µM [4] [%] | hemolysis at 20 min, 50 µM [5] [%] | MIC (Enterococcus faecalis [6]) [µM] | MIC (Staphylococcus aureus [7]) [µM] | MIC (Escherichia coli) [µM] | MIC (Streptococcus agalactiae) [µM] | logP [8] | hemolysis at 20 min, 1 µM [9] [%] | hemolysis at 20 min, 5 µM [10] [%] | MIC (Salmonella typhimurium) [µM] | hemolysis at 20 min, 20 µM [11] [%] | MIC (Enterococcus faecium) [µM] | MIC (Enterococcus faecalis [12]) [µM] | MIC (Bacillus subtilis) [µM] | hemolysis at 20 min, 2 µM [13] [%] |
| --- | --- | --- | --- | --- | --- | --- | --- | --- | --- | --- | --- | --- | --- | --- | --- | --- | --- | --- | --- |
| OC[C@H]1O[C@@H]2O[C@H]3[C@H](O)[C@@H](O)[C@@H](O[C@H]4[C@H](O)[C@@H](O)[C@@H](O[C@H]5[C@H](O)[C@@H](O)[C@@H](O[C@H]6[C@H](O)[C@@H](O)[C@@H](O[C@H]7[C@H](O)[C@@H](O)[C@@H](O[C@H]8[C@H](O)[C@@H](O)[C@@H](O[C@H]1[C@H](O)[C@H]2O)O[C@@H]8CO)O[C@@H]7CO)O[C@@H]6CO)O[C@@H]5CO)O[C@@H]4CO)O[C@@H]3CO [BETADEX] | > 50 | > 50 |  |  |  |  |  |  |  |  |  |  |  |  |  |  |  |  |  |
| CCCCCNCc1cn(C[C@H]2O[C@@H]3O[C@H]4[C@H](O)[C@@H](O)[C@@H](O[C@H]5[C@H](O)[C@@H](O)[C@@H](O[C@H]6[C@H](O)[C@@H](O)[C@@H](O[C@H]7[C@H](O)[C@@H](O)[C@@H](O[C@H]8[C@H](O)[C@@H](O)[C@@H](O[C@H]9[C@H](O)[C@@H](O)[C@@H](O[C@H]2[C@H](O)[C@H]3O)O[C@@H]9Cn2cc(CNCCCCC)nn2)O[C@@H]8Cn2cc(CNCCCCC)nn2)O[C@@H]7Cn2cc(CNCCCCC)nn2)O[C@@H]6Cn2cc(CNCCCCC)nn2)O[C@@H]5Cn2cc(CNCCCCC)nn2)O[C@@H]4Cn2cc(CNCCCCC)nn2)nn1 | 20 | 20 | > 43 | 21 (≈ 45.9 µg/mL) | 0 | 1 | > 43 | 3 to 5 (≈ 6.56 to 10.9 µg/mL) | 43 (≈ 94 µg/mL) | 3 (≈ 6.56 µg/mL) | -0.48 | 0 | 1 | > 43 | 0 | 21 (≈ 45.9 µg/mL) | > 43 | 1 (≈ 2.19 µg/mL) | 0 |
| CCCCCCNCc1cn(C[C@H]2O[C@@H]3O[C@H]4[C@H](O)[C@@H](O)[C@@H](O[C@H]5[C@H](O)[C@@H](O)[C@@H](O[C@H]6[C@H](O)[C@@H](O)[C@@H](O[C@H]7[C@H](O)[C@@H](O)[C@@H](O[C@H]8[C@H](O)[C@@H](O)[C@@H](O[C@H]9[C@H](O)[C@@H](O)[C@@H](O[C@H]2[C@H](O)[C@H]3O)O[C@@H]9Cn2cc(CNCCCCCC)nn2)O[C@@H]8Cn2cc(CNCCCCCC)nn2)O[C@@H]7Cn2cc(CNCCCCCC)nn2)O[C@@H]6Cn2cc(CNCCCCCC)nn2)O[C@@H]5Cn2cc(CNCCCCCC)nn2)O[C@@H]4Cn2cc(CNCCCCCC)nn2)nn1 | 15 | 15 | 10 (≈ 22.8 µg/mL) | 21 (≈ 48 µg/mL) | 25 | 110 | > 42 | 3 to 10 (≈ 6.85 to 22.8 µg/mL) | 5 (≈ 11.4 µg/mL) | 10 (≈ 22.8 µg/mL) | -0.06 | 0 | 7 | 10 (≈ 22.8 µg/mL) | 64 | 10 (≈ 22.8 µg/mL) | 42 (≈ 96 µg/mL) | 3 (≈ 6.85 µg/mL) | 4 |
